≈ marks a conversion by molar mass, not a printed value. Residues, ends and D or L forms follow the SMILES beside them.
Tests used:
Pseudomonas aeruginosa [1] = assay: Antibacterial activity against Pseudomonas aeruginosa PAO1; type: functional
Summary of the method: (§1)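 Bacteria grown to mid-log phase in Iso-Sensitest broth, diluted to 1 × 10^6 to 5 × 10^6 CFU/ml in 10 mM potassium phosphate, pH 7.4, with 1% (vol/vol) Iso-Sensitest broth. Peptide dilutions incubated with 100 μl of cells (1 × 10^5 to 5 × 10^5 CFU) at 37°C for 3 h. 10-fold dilutions plated and CFU counted next day. MBC = concentration giving >99.99% kill of inoculum. Triplicate on three occasions, mean taken.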

Pseudomonas aeruginosa [2] = assay: Antibacterial activity against meropenem and colistin-resistant Pseudomonas aeruginosa C3425; type: functional; summary of the method: as §1
Pseudomonas aeruginosa [3] = assay: Antibacterial activity against tobramycin-resistant Pseudomonas aeruginosa H183; type: functional; summary of the method: as §1
Pseudomonas aeruginosa [4] = assay: Antibacterial activity against tobramycin-resistant Pseudomonas aeruginosa C4269; type: functional; summary of the method: as §1
Pseudomonas aeruginosa [5] = assay: Antibacterial activity against meropenem and tobramycin-resistant Pseudomonas aeruginosa C3781; type: functional; summary of the method: as §1
Escherichia coli = assay: Antibacterial activity against Escherichia coli ATCC 25922; type: functional
Summary of the method: (§2)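 Mid-log cultures grown in Iso-Sensitest broth, diluted to 1 × 10^6 to 5 × 10^6 CFU/ml in 10 mM potassium phosphate with 1% (vol/vol) Iso-Sensitest broth, pH 7.4. Peptide at various concentrations was incubated with 1 × 10^5 to 5 × 10^5 CFU in 100 μl at 37°C for 3 h. 10-fold dilutions were plated and CFU counted next day. MBC was taken as >99.99% killing of the inoculum, as the mean of triplicates on three independent occasions.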

Burkholderia cepacia = assay: Antibacterial activity against Burkholderia cepacia ATCC 25416; type: functional; summary of the method: as §2
Burkholderia cenocepacia = assay: Antibacterial activity against Burkholderia cenocepacia ATCC BAA-245; type: functional; summary of the method: as §2
[6] = tested on: Stenotrophomonas maltophilia; assay: Antibacterial activity against ciprofloxacin, meropenem and tobramycin-resistant Stenotrophomonas maltophilia C1980; type: functional; summary of the method: as §1
[7] = tested on: Stenotrophomonas maltophilia; assay: Antibacterial activity against ciprofloxacin, meropenem and colistin-resistant Stenotrophomonas maltophilia C3625; type: functional; summary of the method: as §1
[8] = tested on: Stenotrophomonas maltophilia; assay: Antibacterial activity against meropenem and tobramycin-resistant Stenotrophomonas maltophilia C3627; type: functional; summary of the method: as §1
[9] = tested on: Bordetella bronchiseptica; assay: Antibacterial activity against Bordetella bronchiseptica J3083; type: functional; summary of the method: as §2
Ralstonia pickettii = assay: Antibacterial activity against Ralstonia pickettii R4050/C3079; type: functional; summary of the method: as §2
Cupriavidus necator = assay: Antibacterial activity against Ralstonia eutropha ATCC 17697; type: functional; summary of the method: as §2
Acinetobacter baumannii = assay: Antibacterial activity against Acinetobacter baumannii ATCC 19606; type: functional; summary of the method: as §2
Enterococcus faecalis = assay: Antibacterial activity against Enterococcus faecalis ATCC 700802; type: functional; summary of the method: as §2
Staphylococcus aureus [10] = assay: Antibacterial activity against Staphylococcus aureus ATCC 25923; type: functional; summary of the method: as §2
Candida albicans = assay: Antifungal activity against Candida albicans J2922; type: functional
Pseudomonas aeruginosa [11] = assay: Antibacterial activity against Pseudomonas aeruginosa in presence of 50 mM NaCl; type: functional
Summary of the method: (§3)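 P. aeruginosa PAO1 (1 × 10^5 CFU in 100 μl) in 10 mM potassium phosphate with 1% (vol/vol) Iso-Sensitest, pH 7.4, containing NaCl (0 to 200 mM). Challenged with peptide in doubling dilutions from 0 to 150 μg/ml at 37°C for 3 h, then plated for CFU. MBC (>99.99% killing) was determined at each NaCl concentration.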

Pseudomonas aeruginosa [12] = assay: Antibacterial activity against Pseudomonas aeruginosa in presence of 100 mM NaCl; type: functional; summary of the method: as §3
Pseudomonas aeruginosa [13] = assay: Antibacterial activity against Pseudomonas aeruginosa in presence of 150 mM NaCl; type: functional; summary of the method: as §3
Pseudomonas aeruginosa [14] = assay: Antibacterial activity against Pseudomonas aeruginosa in presence of 200 mM NaCl; type: functional; summary of the method: as §3
Staphylococcus aureus [15] = assay: Antibacterial activity against ciprofloxacin and methicillin-resistant Staphylococcus aureus J2918
[16] = tested on: Stenotrophomonas maltophilia; assay: Antibacterial activity against ciprofloxacin and meropenem-resistant Stenotrophomonas maltophilia C3626

Row | Molecule | MBC (Pseudomonas aeruginosa [1]) [mg/L] | MBC (Pseudomonas aeruginosa [2]) [mg/L] | MBC (Pseudomonas aeruginosa [3]) [mg/L] | MBC (Pseudomonas aeruginosa [4]) [mg/L] | MBC (Pseudomonas aeruginosa [5]) [mg/L] | MBC (Escherichia coli) [mg/L] | MBC (Burkholderia cepacia) [mg/L] | MBC (Burkholderia cenocepacia) [mg/L] | MBC [6] [mg/L] | MBC [7] [mg/L] | MBC [8] [mg/L] | MBC [9] [mg/L] | MBC (Ralstonia pickettii) [mg/L] | MBC (Cupriavidus necator) [mg/L] | MBC (Acinetobacter baumannii) [mg/L] | MBC (Enterococcus faecalis) [mg/L] | MBC (Staphylococcus aureus [10]) [mg/L] | MBC (Candida albicans) [mg/L] | MBC (Staphylococcus aureus [15]) [mg/L] | MBC [16] [mg/L] | other results
1 | POLYMYXIN B | 0.5 | 1 | 1 | 1 | 0.5 | 0.25 | > 512 | > 512 | 32 | 32 | 64 | 0.12 | > 512 | 128 | 1 | 256 | 256 | > 512 | – | – | –
2 | H-DPVTYIRNGGIAQYRAIGLRHKIGTAGSPFKCAK-OH | – | – | – | – | – | – | – | – | – | – | – | – | – | – | – | – | – | – | – | – | MBC (Pseudomonas aeruginosa [11]): 25 mg/L; MBC (Pseudomonas aeruginosa [12]): 25 mg/L; MBC (Pseudomonas aeruginosa [13]): 50 mg/L; MBC (Pseudomonas aeruginosa [14]): 50 mg/L
3 | CC[C@H](C)[C@H](NC(=O)CNC(=O)CNC(=O)[C@H](CC(N)=O)NC(=O)[C@H](CCCNC(=N)N)NC(=O)[C@@H](NC(=O)[C@H](CS)NC(=O)[C@@H](NC(=O)[C@@H](NC(=O)[C@@H]1CCCN1C(=O)[C@@H](N)CC(=O)O)C(C)C)[C@@H](C)O)[C@@H](C)CC)C(=O)N[C@@H](CS)C(=O)N[C@@H](CCC(N)=O)C(=O)N[C@@H](Cc1ccc(O)cc1)C(=O)N[C@@H](CCCNC(=N)N)C(=O)N[C@@H](CS)C(=O)N[C@H](C(=O)NCC(=O)N[C@@H](CC(C)C)C(=O)N[C@@H](CCCNC(=N)N)C(=O)N[C@@H](Cc1cnc[nH]1)C(=O)N[C@@H](CCCCN)C(=O)N[C@H](C(=O)NCC(=O)N[C@H](C(=O)N[C@@H](CS)C(=O)NCC(=O)N[C@@H](CO)C(=O)N1CCC[C@H]1C(=O)N[C@@H](Cc1ccccc1)C(=O)N[C@@H](CCCCN)C(=O)N[C@@H](CS)C(=O)N[C@@H](CS)C(=O)N[C@@H](CCCCN)C(=O)O)[C@@H](C)O)[C@@H](C)CC)[C@@H](C)CC (H-DPVTCIRNGGICQYRCIGLRHKIGTCGSPFKCCK-OH) | 50 (≈ 13.4 µM) | 50 (≈ 13.4 µM) | 100 (≈ 26.8 µM) | > 100 | 100 (≈ 26.8 µM) | > 100 | > 100 | > 100 | > 100 | > 100 | > 100 | > 100 | > 100 | > 100 | 12.5 (≈ 3.35 µM) | 100 (≈ 26.8 µM) | > 100 | 25 (≈ 6.71 µM) | > 100 | > 100 | –
4 | CC[C@H](C)[C@H](NC(=O)CNC(=O)CNC(=O)[C@H](CC(N)=O)NC(=O)[C@H](CCCNC(=N)N)NC(=O)[C@@H](NC(=O)[C@H](Cc1ccc(O)cc1)NC(=O)[C@@H](NC(=O)[C@@H](NC(=O)[C@@H]1CCCN1C(=O)[C@@H](N)CC(=O)O)C(C)C)[C@@H](C)O)[C@@H](C)CC)C(=O)N[C@@H](CS)C(=O)N[C@@H](CCC(N)=O)C(=O)N[C@@H](Cc1ccc(O)cc1)C(=O)N[C@@H](CCCNC(=N)N)C(=O)N[C@@H](CS)C(=O)N[C@H](C(=O)NCC(=O)N[C@@H](CC(C)C)C(=O)N[C@@H](CCCNC(=N)N)C(=O)N[C@@H](Cc1cnc[nH]1)C(=O)N[C@@H](CCCCN)C(=O)N[C@H](C(=O)NCC(=O)N[C@H](C(=O)N[C@@H](CS)C(=O)NCC(=O)N[C@@H](CO)C(=O)N1CCC[C@H]1C(=O)N[C@@H](Cc1ccccc1)C(=O)N[C@@H](CCCCN)C(=O)N[C@@H](CS)C(=O)N[C@@H](CS)C(=O)N[C@@H](CCCCN)C(=O)O)[C@@H](C)O)[C@@H](C)CC)[C@@H](C)CC (H-DPVTYIRNGGICQYRCIGLRHKIGTCGSPFKCCK-OH) | 6 (≈ 1.58 µM) | 6 (≈ 1.58 µM) | 6 (≈ 1.58 µM) | 6 (≈ 1.58 µM) | 6 (≈ 1.58 µM) | 8 (≈ 2.11 µM) | > 100 | > 100 | 12.5 (≈ 3.3 µM) | 6 (≈ 1.58 µM) | 6 (≈ 1.58 µM) | 6 (≈ 1.58 µM) | 3 (≈ 0.792 µM) | 3 (≈ 0.792 µM) | 3 (≈ 0.792 µM) | 6 (≈ 1.58 µM) | 10 (≈ 2.64 µM) | 3 (≈ 0.792 µM) | 6 (≈ 1.58 µM) | 3 (≈ 0.792 µM) | –
